Measurements published in ChEMBL document CHEMBL1221274, “Discovery and expanded SAR of 4,4-disubstituted quinazolin-2-ones as potent T-type calcium channel antagonists” (Bioorg Med Chem Lett, 2010).
Values belong to the compound of their own block, whether it stands above or below them. Activity calls are given as the source filed them. No cut-off for these calls is given here.

Experiments:
[1] = molecular target: Voltage-dependent T-type calcium channel subunit alpha-1I (Homo sapiens) (UniProt Q9P0X4); assay: Antagonist activity at Cav3.3 alpha1i by depolarized FLIPR assay; type: functional
[2] = molecular target: T1, PXR (nuclear receptor subfamily 1 group I member 2) (Homo sapiens, UniProt O75469); assay: PXR activation relative to rifampicin at 10 uM; conditions: activation
T1 sequence (O75469 whole entry): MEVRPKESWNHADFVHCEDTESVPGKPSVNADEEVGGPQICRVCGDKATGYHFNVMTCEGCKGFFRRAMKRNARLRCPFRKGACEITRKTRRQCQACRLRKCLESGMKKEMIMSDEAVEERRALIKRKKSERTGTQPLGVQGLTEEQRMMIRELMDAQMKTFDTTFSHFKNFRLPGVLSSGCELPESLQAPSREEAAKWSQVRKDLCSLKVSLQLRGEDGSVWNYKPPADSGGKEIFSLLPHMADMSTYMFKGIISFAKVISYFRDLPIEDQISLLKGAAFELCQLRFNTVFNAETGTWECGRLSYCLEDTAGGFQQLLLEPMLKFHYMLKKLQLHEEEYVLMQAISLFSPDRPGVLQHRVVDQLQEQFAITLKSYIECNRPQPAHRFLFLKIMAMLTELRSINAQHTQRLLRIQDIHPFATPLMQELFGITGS

[3] = molecular target: Voltage-dependent T-type calcium channel subunit alpha-1I (Homo sapiens) (UniProt Q9P0X4); assay: Antagonist activity at Cav3.3 alpha1i by hyperpolarized FLIPR assay; type: functional
[4] = Metabolic stability in human liver microsome assessed as compound remaining after 60 mins; type: ADME; conditions: liver microsomes, read-out: Stability
Summary of the method: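 Human liver microsomes (0.2 mg protein/mL) incubated with test compound at 1 µM plus NADPH cofactor at 37 °C for 30 or 60 min; percent parent compound remaining measured.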

[5] = molecular target: T2, Nuclear receptor subfamily 1 group I member 2 (Homo sapiens, UniProt O75469); assay: PXR activation relative to rifampicin at 10 uM; conditions: 10 µM
T2 sequence (O75469 whole entry): T1 sequence (O75469 whole entry)

[6] = Plasma protein binding in rat; type: ADME, cell-free; conditions: read-out: PPB (converted)
[7] = Plasma clearance in rat; type: ADME, organism-based
[8] = Half life in rat; type: ADME, organism-based; conditions: in vivo
Cytochrome P450 3A4 = Cytochrome P450 3A4 (Homo sapiens, UniProt P08684); assay: Inhibition of CYP3A4; type: ADME; conditions: TDE = time-dependent effect
[9] = Volume of distribution at steady state in rat; type: ADME, organism-based; conditions: in vivo, read-out: Vdss
[10] = Plasma clearance in dog; type: ADME, organism-based, Canis lupus familiaris
[11] = Half life in dog; type: ADME, organism-based, Canis lupus familiaris; conditions: in vivo
[12] = Volume of distribution at steady state in dog; type: ADME, organism-based, Canis lupus familiaris; conditions: in vivo, read-out: Vdss
[13] = Oral bioavailability in rat; type: ADME, organism-based; conditions: in vivo
[14] = Plasma clearance in monkey; type: ADME, organism-based, Macaca mulatta; conditions: rhesus monkey
[15] = Half life in monkey; type: ADME, organism-based, Macaca mulatta; conditions: rhesus monkey, in vivo
[16] = Volume of distribution at steady state in monkey; type: ADME, organism-based, Macaca mulatta; conditions: rhesus monkey, in vivo; read-out: Vdss
[17] = Oral bioavailability in monkey; type: ADME, organism-based, Macaca mulatta; conditions: rhesus monkey, in vivo
Rattus norvegicus [18] = assay: Antiepileptic activity in […] rat assessed as inhibition of total seizures at 10 mg/kg, po after 4 hrs; type: functional
Summary of the method: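 Seizure suppression measured by EEG in WAG/Rij rats (absence epilepsy model) after oral dosing; total seizure time scored 4 h post dose and expressed as percent inhibition.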

Rattus norvegicus [19] = assay: Effect on sleep-awake pattern in rat assessed as decrease in active awake at 10 mg/kg, po for 16 hrs; type: functional, organism-based; set-up: dose 10 mg/kg
Summary of the method: (§1)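 Crossover rat study over seven days, n = 7 male rats. ECoG and EMG recorded for 16 h and scored as active wake, light sleep, delta sleep or REM, as minutes per 30 min bin (±SEM). Each time point compared by linear mixed-effects ANOVA.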

Rattus norvegicus [20] = assay: Effect on sleep-awake pattern in rat assessed as decrease in REM sleep at 10 mg/kg, po for 16 hrs; type: functional, organism-based; set-up: dose 10 mg/kg; summary of the method: as §1
Rattus norvegicus [21] = assay: Effect on sleep-awake pattern in rat assessed as increase in delta sleep at 10 mg/kg, po for 16 hrs; type: functional, organism-based; set-up: dose 10 mg/kg; summary of the method: as §1
Homo sapiens [22] = species: Homo sapiens; assay: Plasma protein binding in human; conditions: read-out: PPB (converted)
Rattus norvegicus [23] = species: Rattus norvegicus; assay: Effect on rat Pgp-mediated drug transport assessed as efflux ratio of permeability from basolateral to apical over apical to basolateral side
Homo sapiens [24] = species: Homo sapiens; assay: Effect on human Pgp-mediated drug transport assessed as efflux ratio of permeability from basolateral to apical over apical to basolateral side

Sequence of Voltage-dependent T-type calcium channel subunit alpha-1I (Homo sapiens) (Q9P0X4 whole entry): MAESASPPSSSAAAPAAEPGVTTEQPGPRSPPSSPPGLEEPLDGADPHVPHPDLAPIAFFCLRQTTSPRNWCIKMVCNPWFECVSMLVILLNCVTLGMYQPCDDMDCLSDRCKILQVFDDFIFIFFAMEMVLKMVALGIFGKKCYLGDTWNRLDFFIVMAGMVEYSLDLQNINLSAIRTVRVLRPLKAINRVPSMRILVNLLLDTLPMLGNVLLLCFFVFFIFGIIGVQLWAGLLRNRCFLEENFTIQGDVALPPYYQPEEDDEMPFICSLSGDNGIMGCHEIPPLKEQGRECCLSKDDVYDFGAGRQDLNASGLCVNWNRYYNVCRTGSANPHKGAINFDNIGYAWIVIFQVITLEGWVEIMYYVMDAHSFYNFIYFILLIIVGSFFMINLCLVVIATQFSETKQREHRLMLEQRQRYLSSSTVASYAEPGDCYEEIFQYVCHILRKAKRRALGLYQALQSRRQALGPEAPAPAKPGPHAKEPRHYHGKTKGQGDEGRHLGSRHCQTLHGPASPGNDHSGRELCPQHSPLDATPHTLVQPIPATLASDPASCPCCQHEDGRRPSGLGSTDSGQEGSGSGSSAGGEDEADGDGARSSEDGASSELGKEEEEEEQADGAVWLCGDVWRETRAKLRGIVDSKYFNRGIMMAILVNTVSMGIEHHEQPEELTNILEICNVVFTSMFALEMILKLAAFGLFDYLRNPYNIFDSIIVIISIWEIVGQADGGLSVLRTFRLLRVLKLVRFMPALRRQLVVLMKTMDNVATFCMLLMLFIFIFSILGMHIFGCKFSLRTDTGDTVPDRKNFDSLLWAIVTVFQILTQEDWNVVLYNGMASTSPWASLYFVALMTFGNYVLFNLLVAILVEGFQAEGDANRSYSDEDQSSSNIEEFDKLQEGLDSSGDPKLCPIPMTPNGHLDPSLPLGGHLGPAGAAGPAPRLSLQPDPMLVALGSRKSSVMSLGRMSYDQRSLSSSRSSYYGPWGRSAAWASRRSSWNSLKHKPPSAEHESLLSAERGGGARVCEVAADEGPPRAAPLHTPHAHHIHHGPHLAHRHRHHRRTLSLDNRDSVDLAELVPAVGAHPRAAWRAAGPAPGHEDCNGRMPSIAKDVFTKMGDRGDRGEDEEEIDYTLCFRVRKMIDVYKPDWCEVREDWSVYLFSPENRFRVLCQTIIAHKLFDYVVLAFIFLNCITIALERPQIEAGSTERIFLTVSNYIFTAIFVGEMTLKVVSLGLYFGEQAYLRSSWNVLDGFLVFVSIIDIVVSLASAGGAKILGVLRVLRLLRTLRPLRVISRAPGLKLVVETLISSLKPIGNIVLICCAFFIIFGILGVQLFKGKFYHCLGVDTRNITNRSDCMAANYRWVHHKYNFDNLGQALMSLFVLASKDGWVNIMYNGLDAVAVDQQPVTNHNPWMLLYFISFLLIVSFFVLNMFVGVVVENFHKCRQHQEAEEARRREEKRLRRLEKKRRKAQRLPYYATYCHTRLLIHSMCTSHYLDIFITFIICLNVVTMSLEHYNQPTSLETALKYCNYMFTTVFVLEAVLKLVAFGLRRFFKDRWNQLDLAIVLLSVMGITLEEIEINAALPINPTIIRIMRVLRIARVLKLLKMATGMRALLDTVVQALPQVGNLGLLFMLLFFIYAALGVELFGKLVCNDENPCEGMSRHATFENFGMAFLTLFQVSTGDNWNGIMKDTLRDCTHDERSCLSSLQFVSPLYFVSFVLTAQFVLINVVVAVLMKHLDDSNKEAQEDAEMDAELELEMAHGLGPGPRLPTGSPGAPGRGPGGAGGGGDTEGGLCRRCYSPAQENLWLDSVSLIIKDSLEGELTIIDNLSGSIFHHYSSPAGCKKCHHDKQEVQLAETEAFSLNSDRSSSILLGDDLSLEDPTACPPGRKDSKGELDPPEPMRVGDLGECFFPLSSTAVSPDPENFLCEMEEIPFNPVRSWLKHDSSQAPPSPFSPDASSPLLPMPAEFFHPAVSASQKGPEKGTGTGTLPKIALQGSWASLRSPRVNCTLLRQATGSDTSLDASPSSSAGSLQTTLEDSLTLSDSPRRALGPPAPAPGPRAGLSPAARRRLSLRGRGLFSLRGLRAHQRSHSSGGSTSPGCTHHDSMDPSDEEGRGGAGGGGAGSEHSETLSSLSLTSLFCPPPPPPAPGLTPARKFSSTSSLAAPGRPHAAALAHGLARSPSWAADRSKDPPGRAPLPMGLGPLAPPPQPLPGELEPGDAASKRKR
Sequence of Cytochrome P450 3A4 (P08684 whole entry): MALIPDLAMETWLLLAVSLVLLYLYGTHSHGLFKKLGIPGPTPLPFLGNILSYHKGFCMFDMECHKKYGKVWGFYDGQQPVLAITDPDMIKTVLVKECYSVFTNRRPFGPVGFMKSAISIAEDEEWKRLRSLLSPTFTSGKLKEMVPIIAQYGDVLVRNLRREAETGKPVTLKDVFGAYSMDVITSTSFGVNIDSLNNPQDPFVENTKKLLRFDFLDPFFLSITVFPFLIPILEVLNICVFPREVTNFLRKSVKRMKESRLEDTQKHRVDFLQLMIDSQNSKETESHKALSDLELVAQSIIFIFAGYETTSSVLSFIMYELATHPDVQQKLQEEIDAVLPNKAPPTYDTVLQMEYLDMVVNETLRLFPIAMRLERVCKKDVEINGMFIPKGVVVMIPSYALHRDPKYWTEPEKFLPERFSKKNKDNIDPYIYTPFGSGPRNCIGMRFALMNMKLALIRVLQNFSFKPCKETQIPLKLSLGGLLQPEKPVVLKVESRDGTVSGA

SMILES: CCC1(c2ccccc2)c2c(F)ccc(F)c2NC(=O)N1CC(F)(F)F (centres undefined)
Activity [1]: 657 nM | activation at 10 µM [2]: 91%

SMILES: CCCC1(c2cccc(OC)c2)c2cc(Cl)ccc2NC(=O)N1CC(F)(F)F (centres undefined)
Activity [1]: 171 nM

SMILES: CCCC1(c2ccc(F)cc2)c2cc(Cl)ccc2NC(=O)N1CC(F)(F)F (single isomer, unassigned; 24B)
Activity [1]: 1320 nM

SMILES: CCC(C)C1(C2CC2)c2cc(Cl)ccc2NC(=O)N1CC(F)(F)F (centres undefined)
Activity [1]: 447 nM

SMILES: N#Cc1ccc([C@@]2(C3CC3)c3cc(Cl)ccc3NC(=O)N2CC(F)(F)F)cc1
Activity [1]: 14 nM | Activity [3]: 590 nM

SMILES: CCCC1(c2cccc(-c3nccs3)c2)c2cc(Cl)ccc2NC(=O)N1CC(F)(F)F (centres undefined)
Activity [1]: 62 nM

SMILES: O=C1Nc2ccc(F)c(F)c2C(CCF)(c2ccc(F)cc2)N1CC(F)(F)F (centres undefined)
Activity [1]: 17 nM | remaining at 1 h [4]: 66% | activation at 10 µM [2]: 53%

SMILES: CCC1(c2ccccc2)c2cc(F)ccc2NC(=O)N1CC(F)(F)F (single isomer, unassigned; 35B) [listing 1 of 2 here]
activation at 10 µM [2]: 74%

SMILES: O=C1Nc2ccc(Cl)cc2C(CC(F)F)(c2ccc(F)cc2)N1CC(F)(F)F (single isomer, unassigned; 31A)
Activity [1]: 60 nM

SMILES: CCCC1(c2ccccc2)c2cc(F)ccc2NC(=O)N1CC(F)(F)F (centres undefined)
Activity [1]: 38 nM | activation at 10 µM [2]: 49%

SMILES: C=CCC1(c2ccccc2)c2cc(Cl)ccc2NC(=O)N1CC(F)(F)F (centres undefined)
Activity [1]: 87 nM

SMILES: CCC1(c2ccccc2)c2cc(Cl)ccc2NC(=O)N1C (centres undefined)
Activity [1]: 847 nM | Activity [3]: 2170 nM

SMILES: CCC1(c2ccc(F)cc2)c2cc(F)ccc2NC(=O)N1CC(F)(F)F (centres undefined)
Activity [1]: 25 nM | activation at 10 µM [2]: 58%

SMILES: O=C1Nc2ccc(Cl)cc2C(CCF)(c2ccc(F)cc2)N1CC(F)(F)F (single isomer, unassigned; 30A)
Activity [1]: 42 nM

SMILES: CCC1(c2ccc(F)cc2)c2c(ccc(F)c2F)N(CCOC)C(=O)N1CC(F)(F)F (centres undefined)
Activity [1]: 53 nM | activation at 10 µM [2]: 70%

SMILES: CCCC1(c2cccc(-c3ccnn3C)c2)c2cc(Cl)ccc2NC(=O)N1CC(F)(F)F (centres undefined)
Activity [1]: 318 nM

SMILES: CCC1(c2ccccc2)c2c(ccc(F)c2F)NC(=O)N1CC(F)(F)F (single isomer, unassigned) [listing 1 of 2 here]
Activity [1]: 20 nM

SMILES: CCCC1(c2cccc(N3CCOCC3)c2)c2cc(Cl)ccc2NC(=O)N1CC(F)(F)F (centres undefined)
Activity [1]: 161 nM

SMILES: O=C1Nc2ccc(F)c(F)c2C(CCO)(c2ccc(F)cc2)N1CC(F)(F)F (centres undefined)
Activity [1]: 3090 nM

SMILES: CCC1(c2ccccc2)c2cc(F)ccc2NC(=O)N1CC(F)(F)F (single isomer, unassigned; 35B) [listing 2 of 2 here]
Activity [1]: 3740 nM

SMILES: O=C1Nc2ccc(Cl)cc2C(CCF)(c2ccc(F)cc2)N1CC(F)(F)F (single isomer, unassigned; 30B)
Activity [1]: 905 nM

SMILES: CCC1(c2ccccc2)c2c(ccc(Cl)c2F)NC(=O)N1CC(F)(F)F (centres undefined)
Activity [1]: 132 nM | activation at 10 µM [2]: 61%

SMILES: O=C1Nc2ccc(F)c(F)c2C(CC(F)F)(c2ccc(F)cc2)N1CC(F)(F)F (centres undefined)
fraction unbound [6]: 0.021 | clearance [7]: 55 mL/min/kg | half-life [8]: 1.6 h | Activity [1]: 14 nM | remaining at 1 h [4]: 68% | inhibition (INH) (Cytochrome P450 3A4): tde | Vd [9]: 6.7 L/kg | clearance [10]: 10.5 mL/min/kg | half-life [11]: 5.9 h | Vd [12]: 3.6 L/kg | bioavailability [13]: 15% | clearance [14]: 23 mL/min/kg | half-life [15]: 5.8 h | Vd [16]: 9.8 L/kg | bioavailability [17]: 15% | inhibition in vivo at 10 mg/kg (Rattus norvegicus [18]): 70% | Activity (Rattus norvegicus [19]): Active | Activity (Rattus norvegicus [20]): Active | Activity (Rattus norvegicus [21]): Active | fraction unbound (Homo sapiens [22]): 0.015 | activation at 10 µM [2]: 35% | Ratio (Rattus norvegicus [23]): 1.5 | Ratio (Homo sapiens [24]): 1.2

SMILES: CCCCC1(C2CC2)c2cc(Cl)ccc2NC(=O)N1CC(F)(F)F (centres undefined)
Activity [1]: 111 nM

SMILES: CCC1(c2ccc(F)cc2)c2c(ccc(F)c2F)NC(=O)N1CC(F)(F)F (centres undefined)
Activity [1]: 16 nM | remaining at 1 h [4]: < 1% | activation at 10 µM [2]: 52%

SMILES: CCC1(c2ccccc2)c2c(F)cccc2NC(=O)N1CC(F)(F)F (centres undefined)
Activity [1]: 111 nM | activation at 10 µM [2]: 83%

SMILES: CCCC1(c2ccc(F)cc2)c2c(ccc(F)c2F)NC(=O)N1CC(F)(F)F (centres undefined)
Activity [1]: 6 nM | activation at 10 µM [2]: 73%

SMILES: CCC1(c2ccc(F)c(F)c2)c2cc(Cl)ccc2NC(=O)N1CC(F)(F)F (centres undefined)
Activity [1]: 141 nM

SMILES: CC[C@]1(c2ccc(F)cc2)c2cc(Cl)ccc2NC(=O)N1CC(F)(F)F
Activity [1]: 61 nM | Activity [3]: 239 nM

Further lines, results first:

Activity [1]: 3880 nM
SMILES: CCC1(c2ccccc2)c2cc(Cl)ccc2NC(=O)N1CC(F)(F)F (single isomer, unassigned; 21B)

Activity [1]: 757 nM | activation at 10 µM [2]: 44%
SMILES: CC(C)(C)C1(c2ccccc2)c2cc(F)ccc2NC(=O)N1CC(F)(F)F (centres undefined)

Activity [1]: 1830 nM
SMILES: CCC1(c2ccc(F)cc2)c2c(ccc(F)c2F)N(Cc2c(C)noc2C)C(=O)N1CC(F)(F)F (centres undefined)

Activity [1]: 469 nM
SMILES: O=C1Nc2ccc(Cl)cc2C(CC(F)F)(c2ccc(F)cc2)N1CC(F)(F)F (single isomer, unassigned; 31B)

Activity [1]: 290 nM
SMILES: N#CC1(c2ccc(F)cc2)c2c(ccc(F)c2F)NC(=O)N1CC(F)(F)F (centres undefined)

Activation [5]: 63%
SMILES: CCC1(c2ccccc2)c2cc(F)ccc2NC(=O)N1CC(F)(F)F (single isomer, unassigned; 35A) [listing 1 of 2 here]

Activity [1]: 50 nM
SMILES: CCC1(c2ccccc2)c2cc(F)ccc2NC(=O)N1CC(F)(F)F (single isomer, unassigned; 35A) [listing 2 of 2 here]

Activity [1]: 879 nM
SMILES: CCCC1(c2ccc(OC)cc2)c2cc(Cl)ccc2NC(=O)N1CC(F)(F)F (centres undefined)

Activity [1]: 25 nM
SMILES: CCCC1(c2ccc(F)cc2)c2cc(Cl)ccc2NC(=O)N1CC(F)(F)F (single isomer, unassigned; 24A)

activation at 10 µM [2]: 48%
SMILES: CCC1(c2ccccc2)c2c(ccc(F)c2F)NC(=O)N1CC(F)(F)F (single isomer, unassigned) [listing 2 of 2 here]

Activity [1]: 73 nM
SMILES: CCCC1(c2cccc(Oc3ccccn3)c2)c2cc(Cl)ccc2NC(=O)N1CC(F)(F)F (centres undefined)

Activity [1]: 2040 nM
SMILES: CCC1(c2ccccc2)c2c(ccc(F)c2F)NC(=O)N1CC(F)(F)F (stereo in doubt; 36B)

Activity [1]: 71 nM
SMILES: CCC1(c2ccccc2)c2cc(Cl)ccc2NC(=O)N1CC(F)(F)F (single isomer, unassigned; 21A)
